Compounds with a hit are over-represented: about 11% of the library has one in this group of screens.
Lmaj promast: reduces viability of Leishmania major promastigotes. inhibition, % at 10 µM. 200,000 tested, 9% active. resazurin fluorescence viability. AID 1063;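 also: promastigotes grown with compound for 44 hours at 28 °C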
G6PDH CS: inhibits Leuconostoc G6PDH, flagging false hits in G6PDH-based assays. 200,000 tested, 0.12% active. Purified L. mesenteroides G6PDH, diaphorase/resazurin coupled fluorescence, 45 min. inhibition, % at 5 µM
Diaphorase act: activates diaphorase or chemically reduces, flagging diaphorase assay artifacts; Diaphorase/resazurin coupled assay, resorufin fluorescence, 16 min; hits give high values; 1 = vehicle wells, 0 = NADH-free wells; activation factor at 20 µM; 190,000 tested, 0.005% active;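 active = diaphorase activity raised at least twofold by the compound at 20 µM; inactive = activation factor below 2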
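test system = bacterial diaphorase enzyme (C. kluyveri) | quantity = enzyme 0.07 U/mL final | reagent = NADH substrate 0.114 mM plus resazurin dye 0.1 mM, final | incubation = 16 min enzyme reaction, ambient temperature | buffer or medium = HEPES pH 7.4 buffer with MgCl2 and Tween 20 | signal = fluorescence of resorufin, 544 nm excitation, 590 nm emission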
Diaphorase inh: inhibits diaphorase or chemically oxidizes, flagging diaphorase assay artifacts; diaphorase resazurin-to-resorufin fluorescence, NADH, 16 min; bacterial (C. kluyveri) enzyme, not human; inhibition, % at 20 µM; 190,000 tested, 0.69% active; AID 1217;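 active = primary screen inhibition at 20 µM above a set limit, cut at about 50% in these data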
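Benchmarks: positive control wells lacking NADH, neutral wells with DMSO only. System: bacterial diaphorase enzyme (C. kluyveri). Input: 0.14 U/mL diaphorase, enzyme working solution. Detection: resorufin fluorescence, excitation 544 nm, emission 590 nm. Times: 16-min room-temperature incubation before reading.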
WT yeast gro inh: growth inhibition of WT yeast, mitochondrial fusion screen; mitochondrial fusion phenotypic screen, WT strain; 190,000 tested, 2.1% active; inhibition, % at 10 µM; in the data active = inhibition above about 58%; tested in S. cerevisiae
Each line names hits and unclear results; the compound was inactive in the other large screens. Rule as the data show it, unless noted: active = inhibition above about 50%; inactive = the rest.

COc1ccc(OC)c(Nc2cc(C)nc3ccccc23)c1	Lmaj promast 70.6
Cn1cc(CN(CCCN2CCOCC2)C(=S)Nc2cccc(Cl)c2)c2ccccc21	Lmaj promast 79.7
O=C(Nc1nccs1)c1cccc(N2C(=O)c3cccc4c([N+](=O)[O-])ccc(c34)C2=O)c1	Lmaj promast 73
O=C(c1ccccc1)N1CN2CN(C(=O)c3ccccc3)CC([N+](=O)[O-])(C2)C1	none
CCOC(=O)Cn1nc(C)c(NC(=O)COc2ccccc2[N+](=O)[O-])c1C	none
CC#CCN(CC#CC)S(=O)(=O)c1ccc(-n2cnnn2)c(OC)c1	none
C/C(=N\Nc1nc(Cl)c(Cl)cc1Cl)c1ccc(S(=O)(=O)NCc2ccco2)cc1	Lmaj promast 100
CCOc1ccccc1CN1CCN(Cc2cccc3c2OCO3)CC1CCO (stereo not drawn)	none
Cc1ccc(S(=O)(=O)N2Cc3ccccc3CC2C(=O)Nc2ccc3c(c2)OCO3)cc1 (stereo not drawn)	Lmaj promast 100
O=C(CCSc1ccc(Cl)cc1)N1CCN(c2ncccn2)CC1	none
Cc1ccccc1NC(=S)NCC1CCN(C(C)c2ccccc2)C1 (stereo not drawn)	Lmaj promast 76.3
C=CCn1c(=O)n(CCOC)c(=O)c2sc3ccccc3c21	none
C=CCn1c(O)c(N=NC(=S)Nc2ccc(OC)c(Cl)c2)c2ccccc21	Lmaj promast 97.5
O=C1Nc2ccc(Cl)cc2/C1=C/C1CC=CCC1 (stereo not drawn)	Lmaj promast 95.7
COc1ccc(F)c(CN2CCC(CO)(Cc3cccc(C(F)(F)F)c3)CC2)c1	Lmaj promast 84
FC(F)Sc1ccc(NC(=S)NC2CCCCC2)cc1	none
O=C(NC1CC1)C1=C[C@H](c2ccc(C(F)(F)F)cc2)C[C@H](OCc2ccc(CO)cc2)O1	none
O=C(c1cc(-c2ccncc2)nc2ccc(Cl)cc12)N1CCN(Cc2ccc3c(c2)OCO3)CC1	Lmaj promast 81
Cn1c(=O)[nH]c(=O)c2c1nc(N1CCC(Cc3ccccc3)CC1)n2Cc1ccccc1	none
CCN(CC)c1ccc(Nc2nc(N3CCOCC3)c3ccccc3n2)cc1	Lmaj promast 96.7
Cc1ccc2cc3cc(C(=O)NCCN4CCOCC4)oc3nc2c1	Lmaj promast 70.5
COc1ccc(/C=N/n2cc(-c3ccc(OC)cc3)nc2N)cc1	Lmaj promast 93.2
CCN(CC)S(=O)(=O)c1ccc(OC)c(NC(=S)Nc2ccc(C)c(C)c2)c1	Lmaj promast 62
CC1(C)CC(=NOC(=O)c2ccccc2)CC(C)(C)N1O	none
O=c1c2ccccc2c(C=Nc2ccc(S(=O)(=O)N3CCCCC3)cc2)c(O)n1-c1ccc(Cl)cn1	none
CCOC(=O)C1=NN(C(=O)Nc2ccc(OC)cc2)C2C(=O)N(c3cccc(C(F)(F)F)c3)C(=O)C12 (stereo not drawn)	none
Cc1nn(-c2ccccc2)c2c1C(c1ccccc1)C(C#N)=C(N)O2 (stereo not drawn)	none
CN(C)c1ccc(S(=O)(=O)NCC(=O)OCC(=O)Nc2cc(Cl)cc(Cl)c2)cc1[N+](=O)[O-]	none
Cn1nnnc1SCC(=O)Nc1ccc(Oc2ccccc2)cc1	Lmaj promast 92.7
Cc1cc(Br)c2c(c1)C(O)(N1CCCCC1C)C(=O)N2 (stereo not drawn)	none
CCOc1ccccc1NC(=O)C(OC(=O)c1cc(C)oc1C)c1ccccc1 (stereo not drawn)	Lmaj promast 85
COc1cc(-c2nnc(SCC(=O)/C(C#N)=C(\C)N)o2)cc(OC)c1OC	none
COc1ccc(/C=C/C(=O)c2ccc(NC(=O)c3cccs3)cc2)cc1OC	Lmaj promast 98
CC(c1ccccc1)N(CCC(c1ccccc1)C1CCOC(C)(C)C1)C(=O)c1ccco1 (stereo not drawn)	WT yeast gro inh 79
CN(C)S(=O)(=O)c1cc(NC(=O)Cn2ccsc2=N)ccc1Cl	none
CN(Cc1ccc(Cl)cc1)C(=O)CCl	none
Cc1noc(/C=C/c2ccco2)c1S(=O)(=O)N1CCC(C(=O)N2CCc3ccccc3C2)CC1	Lmaj promast 73
CCOc1ccccc1CN1CCN(Cc2csc(C(C)=O)c2)CC1CCO (stereo not drawn)	Lmaj promast 73
Cn1ccnc1SCC(=O)Nc1cccc(S(=O)(=O)N2CCCCC2)c1	none
C=CCN1C(=O)/C(=C\c2ccc(Oc3nc(N4CCOCC4)nc(N4CCOCC4)n3)c(OC)c2)SC1=S	Lmaj promast 54
CN(CCC#N)S(=O)(=O)c1ccc2[nH]cc(C(=O)NCCc3ccccc3)c(=O)c2c1	none
Nn1c(SCC(=O)N2CCCc3ccccc32)nnc1-c1ccccc1	none
COc1cc2c(cc1NC(=O)CSc1nc3ccccc3[nH]1)oc1ccccc12	WT yeast gro inh 64.1
CC(C)N(CCNS(=O)(=O)c1ccc(Cl)cc1)C(C)C	Lmaj promast 57
Cc1ccc2cc3cc(C(=O)NCc4ccc5c(c4)OCO5)oc3nc2c1	none
CNCc1cc(Br)c(OCC(=O)Nc2ccccc2OC)c(OC)c1	Lmaj promast 100
Cc1cccc(NC(=O)COc2ccc(/C=N\n3cnnc3)cc2)c1	none
Cc1cc(C)n2[nH]c(=O)c(N=Nc3ccc(S(N)(=O)=O)cc3)c2n1	none
O=C(NS(=O)(=O)Oc1ccc(F)c(Cl)c1)OC[C@@H]1CCCN2CCCCC12 (stereo partly drawn)	none
COC(=O)CNC(=O)COC(=O)Cc1ccc(Cl)cc1	none
CCCc1ccc(-c2cc(C(=O)Nc3ccc([N+](=O)[O-])cn3)c3ccccc3n2)cc1	Lmaj promast 75.7
COc1ccc(-c2cc(C(F)(F)F)n3ncc(C(=O)N4CCCCC4c4cccnc4)c3n2)cc1 (stereo not drawn)	Lmaj promast 98
COc1ccccc1N1CCN(C(c2cccs2)c2nnnn2C2CCCC2)CC1 (stereo not drawn)	none
COc1cc(C(=O)N/N=C/c2sc(N3CCOCC3)nc2-c2ccccc2)cc(OC)c1OC	none
CCOC(=O)C1=C(C)NC(C)=C(C(=O)OCC)C1c1ccc(OC)cc1	Lmaj promast 65
CCN(CC)c1ncnc2scc(C3COc4ccccc4O3)c12 (stereo not drawn)	WT yeast gro inh 84.7
CCOC(=O)c1ccc(CN(Cc2ccccc2)S(=O)(=O)c2cccc([N+](=O)[O-])c2)cc1	none
O=C(C1=C[C@H](c2ccc3c(c2)OCO3)C[C@H](OCCCCO)O1)N1CCN(Cc2ccc3c(c2)OCO3)CC1	Lmaj promast 51.2
C=CCn1c(C)cc(-c2csc(NC)n2)c1C	Lmaj promast 96.1
O=C(Nc1ccc2c(c1)OCO2)c1cnn2c(C(F)(F)F)cc(-c3ccco3)nc12	none
CN1CCN(S(=O)(=O)c2cccc(C(=O)Nc3nc(-c4ccccc4)cs3)c2)CC1	none
CCOC(=O)C1CCCN(C(=S)Nc2ccc(OC)cc2)C1 (stereo not drawn)	none
COC(CNC(=O)c1ccc2c(c1)ncn2-c1ccc(F)cc1F)OC	none
COc1ccccc1NC(=O)COc1ccc(Br)cc1CO	none

Screening results as filed in PubChem BioAssay.
